Results on 3 molecules are retold here after ChEMBL document CHEMBL1123648, “Synthesis, chemical reactivity, and antileukemic activity of 5-substituted 6,7-bis(hydroxymethyl)pyrrolo[1,2-c]thiazole biscarbamates and the corresponding sulfoxides and sulfones” (1987).

The nature of assay [1]: Antileukemic activity against Murine P388 lymphocytic leukemia, body weight difference of the test animals compared to control group B animals at a dose of 100 mg/kg. It is filed as functional, Mus musculus. Also noted: unit not given here. The procedure, abridged:
(§1)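 CD2F1 mice implanted intraperitoneally with ascitic fluid carrying ca. 1×10^6 P388 cells, under the NCI protocol. Dosing was intraperitoneal, starting 24 h after inoculation, then every 24 h for five doses in total. The body weight difference of treated mice is taken against untreated controls. Toxicity day survivors are the mice alive at day five out of those tested.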

Assay [2] is described as follows: Antileukemic activity against Murine P388 lymphocytic leukemia, body weight difference of the test animals compared to control group B animals at a dose of 12.5 mg/kg. Type of assay: functional, Mus musculus. Also noted: unit not given here. The procedure, abridged: as §1
Assay [3] is described as follows: Antileukemic activity against Murine P388 lymphocytic leukemia, body weight difference of the test animals compared to control group B animals at a dose of 25 mg/kg. It is filed as functional, Mus musculus. The arrangement: unit not given here. The procedure, abridged:
as §1

A short description of assay [4]: Antileukemic activity against Murine P388 lymphocytic leukemia, body weight difference of the test animals compared to control group B animals at a dose of 50 mg/kg. Type of assay: functional, Mus musculus. Also noted: unit not given here. Put shortly: as §1
Assay [5] can be described thus: Antileukemic activity against Murine P388 lymphocytic leukemia, body weight difference of the test animals compared to control group B animals at a dose of 6.25 mg/kg. It is filed as functional, Mus musculus. Put shortly:
as §1

Assay [6] is described as follows: Toxicity day survivors expressed as number of animals that survived to day five/ number of test animals under control group B at a dose of 100 mg/kg; 6 survived out of 6. Type of assay: functional, Mus musculus.
Assay [7] is described as follows: Toxicity day survivors expressed as number of animals that survived to day five/ number of test animals under control group B at a dose of 12.5 mg/kg. It is filed as functional, Mus musculus.
Assay [8] in a line: Toxicity day survivors expressed as number of animals that survived to day five/ number of test animals under control group B at a dose of 25 mg/kg; 6 survived out of 6. Type of assay: functional, Mus musculus.
Assay [9] can be described thus: Antileukemic activity against Murine P388 lymphocytic leukemia and toxicity day survivors expressed as number of animals that survived to day five/ number of test animals under control group B at a dose of 6.5 mg/kg; 6 survived out of 6. It is filed as functional, Mus musculus.
The nature of assay [10]: Toxicity day survivors expressed as number of animals that survived to day five/ number of test animals under control group B at a dose of 50 mg/kg; 6 survived out of 6. Type of assay: functional, Mus musculus.
Assay [11] is described as follows: Percent increase in life span of test animals compared to untreated tumor-bearing control group B animals at a dose of 12.5 mg/kg. Type of assay: functional. To be noted: Mus musculus.
A short description of assay [12]: Percent increase in life span of test animals compared to untreated tumor-bearing control group B animals at a dose of 50 mg/kg. Type of assay: functional. To be noted: Mus musculus.
Assay [13] in a line: Percent increase in life span of test animals compared to untreated tumor-bearing control group B animals at a dose of 6.25 mg/kg. It is filed as functional. To be noted: Mus musculus.
In assay [14] the test system is P388. Kind of assay: Log cell population relative to cell population at the beginning of treatment compared to control group B at a dose of 6.25 mg/kg. Type of assay: functional, Mus musculus.
Assay [15] in a line: Antileukemic activity against Murine P388 lymphocytic leukemia, body weight difference of the test animals compared to control group C animals at a dose of 100 mg/kg. It is filed as functional, Mus musculus. The arrangement: unit not given here. Put shortly: as §1
The nature of assay [16]: Antileukemic activity against Murine P388 lymphocytic leukemia, body weight difference of the test animals compared to control group C animals at a dose of 200 mg/kg. Type of assay: functional, Mus musculus. The procedure, abridged:
as §1

A short description of assay [17]: Antileukemic activity against Murine P388 lymphocytic leukemia, body weight difference of the test animals compared to control group C animals at a dose of 25 mg/kg. Type of assay: functional, Mus musculus. Put shortly: as §1
Assay [18] in a line: Antileukemic activity against Murine P388 lymphocytic leukemia, body weight difference of the test animals compared to control group C animals at a dose of 50 mg/kg. Also noted: unit not given here. It is filed as functional, Mus musculus. The procedure, abridged:
as §1

A short description of assay [19]: Percent increase in life span of test animals compared to untreated tumor-bearing control group C animals at a dose of 100 mg/kg. It is filed as functional. Conditions: Mus musculus.
Assay [20] can be described thus: Percent increase in life span of test animals compared to untreated tumor-bearing control group C animals at a dose of 200 mg/kg. To be noted: Mus musculus. It is filed as functional.
The test system of assay [21] is P388. Description: Log cell population relative to cell population at the beginning of treatment compared to control group C at a dose of 100 mg/kg. It is filed as functional, Mus musculus.
Assay [22] is described as follows: Percent increase in life span of test animals compared to untreated tumor-bearing control group C animals at a dose of 25 mg/kg. Type of assay: functional. Conditions: Mus musculus.
Assay [23] is described as follows: Percent increase in life span of test animals compared to untreated tumor-bearing control group C animals at a dose of 50 mg/kg. It is filed as functional. To be noted: Mus musculus.
Assay [24] can be described thus: Toxicity day survivors expressed as number of animals that survived to day five/ number of test animals under control group C at a dose of 100 mg/kg; 6 survived out of 6. Type of assay: functional, Mus musculus.
A short description of assay [25]: Toxicity day survivors expressed as number of animals that survived to day five/ number of test animals under control group C at a dose of 200 mg/kg; 6 survived out of 6. It is filed as functional, Mus musculus.
Assay [26] can be described thus: Toxicity day survivors expressed as number of animals that survived to day five/ number of test animals under control group C at a dose of 25 mg/kg; 6 survived out of 6. Type of assay: functional, Mus musculus.
Assay [27] can be described thus: Toxicity day survivors expressed as number of animals that survived to day five/ number of test animals under control group C at a dose of 50 mg/kg; 6 survived out of 6. It is filed as functional, Mus musculus.
In assay [28] the test system is P388. Description: Log cell population relative to cell population at the beginning of treatment compared to control group A at a dose of 50 mg/kg. Type of assay: functional, Mus musculus.
Assay [29] has as its system P388. Description: Log cell population relative to cell population at the beginning of treatment compared to control group C at a dose of 200 mg/kg. Type of assay: functional, Mus musculus.
Assay [30] has as its system P388. Kind of assay: Log cell population relative to cell population at the beginning of treatment compared to control group C at a dose of 25 mg/kg. Type of assay: functional, Mus musculus.
A short description of assay [31]: Toxicity day survivors expressed as number of animals that survived to day five/ number of test animals under control group B at a dose of 12.5 mg/kg; 6 survived out of 6. Type of assay: functional, Mus musculus.
Assay [32] is described as follows: Percent increase in life span of test animals compared to untreated tumor-bearing control group B animals at a dose of 100 mg/kg. Type of assay: functional. To be noted: Mus musculus.
Assay [33] can be described thus: Percent increase in life span of test animals compared to untreated tumor-bearing control group B animals at a dose of 25 mg/kg. Type of assay: functional. To be noted: Mus musculus.
The test system of assay [34] is P388. Kind of assay: Log cell population relative to cell population at the beginning of treatment compared to control group B at a dose of 12.5 mg/kg. Type of assay: functional, Mus musculus.
In assay [35] the test system is P388. Kind of assay: Log cell population relative to cell population at the beginning of treatment compared to control group B at a dose of 25 mg/kg. It is filed as functional, Mus musculus.
Assay [36] has as its system P388. Kind of assay: Log cell population relative to cell population at the beginning of treatment compared to control group B at a dose of 50 mg/kg. It is filed as functional, Mus musculus.
For assay [37], the system named is P388. Description: Log cell population relative to cell population at the beginning of treatment compared to control group B at a dose of 100 mg/kg. Type of assay: functional, Mus musculus.

In the case of `CC(C)NC(=O)OCc1c(COC(=O)NC(C)C)c(-c2ccc(Cl)c(Cl)c2)n2c1CS(=O)(=O)C2`, the BWD was -2.3 in assay [1]; 1.3 in assay [2]; 0.4 in [3]; -0.8 in assay [4]; -0.6 in [5]. Moreover, the TDS in assay [6], in assay [7], in assay [8], in [9] and in [10] was 6 throughout. For the same molecule, the ILS at 12.5 mg/kg in [11] is -13%. The ILS at 50 mg/kg in [12] is -14%. Moreover, the ILS at 6.25 mg/kg in [13] stood at 1%. For the same molecule, in the assay on P388 [14], the KE is -1.47.

`CNC(=O)OCc1c(COC(=O)NC)c2n(c1C)C[S+]([O-])C2` (stereo unspecified): the BWD came to 0.8 in assay [15], 0.4 in [16], 0 in assay [17] and 1.1 in [18]. In addition, in [19], the ILS at 100 mg/kg worked out at 22%. Besides, the ILS at 200 mg/kg in [20] stood at 15%. The KE is -0.05 with P388 [21], -0.09 in the assay with P388 [28], -0.08 with P388 [29] and -0.09 in the assay with P388 [30]. Moreover, the ILS at 25 mg/kg in [22] turned out to be 13%. Also, in [23], the ILS at 50 mg/kg worked out at 13%. Moreover, the TDS in assay [24], in assay [25], in assay [26] and in assay [27] was 6 each time.

Regarding `Cc1c(COC(=O)NC(C)C)c(COC(=O)NC(C)C)c2n1CS(=O)(=O)C2`, the BWD in [1] is -4; in assay [2], -1.1; in assay [3], -1.8; in assay [4] it was -1.8. Further, the TDS in [6], in [31], in assay [8] and in assay [10] was 6 in each case. Besides, in assay [32], the ILS at 100 mg/kg is 118%. The ILS at 12.5 mg/kg in assay [11] is 42%. In addition, in assay [33], the ILS at 25 mg/kg is 59%. For the same molecule, the ILS at 50 mg/kg in assay [12] was determined as 84%. In addition, the KE is on record as 0.85 in the assay with P388 [34], 2.39 with P388 [35], 4.71 with P388 [36] and more than 6.77 in the assay with P388 [37].
